Bioassay records deposited in PubChem BioAssay by several laboratories.
This is a sample that favours compounds with a hit; in the whole collection about 2.3% have one here.
T cruzi repl – inhibitors of intracellular T. cruzi growth, primary screen, luminescence, NIH3T3 host cells; T. cruzi beta-gal in NIH3T3, 90 h; inhibition, % (concentration not given with the values); actives 1.4% (n = 300,000); AID 1885, 2009;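 active = mean inhibition across valid replicates above about 55%, limit read from the data; inconclusive = mean below that limit but half or more replicates reach it; inactive = mean below it, under half of replicates reach it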;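 also: signal also drops with host cell toxicity which is not excluded here; 0% = plate median of DMSO wells and 100% = zero luminescence signal; higher percent means less beta-gal luminescence so fewer parasites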
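System: mouse NIH/3T3 fibroblasts infected with β-gal-expressing T. cruzi Tulahuen C4 / Input: NIH/3T3 cells, 5,000 per well / Buffer or medium: Low-serum DMEM with 2% FBS / Probe or stimulus: 5000 reporter trypomastigotes per well / Schedule: ≥90 h infection period, 3 h prior cell attachment / Measured by: GalScreen luminescence, 60 min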
Beta apoptosis – inhibitors of cytokine-induced beta cell apoptosis, primary screen, luminescence; INS-1E cytokine-induced death, ATP luminescence, 48 h; percent of positive-control rescue, neutral wells zero; protection from apoptosis, % (concentration not given with the values); actives 0.8% (n = 300,000);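 active = Every replicate reaches about 75%, or at least half do and their mean reaches it too, limit read from the data; inconclusive = At least half of replicates reach the limit but their mean does not; inactive = Under half of replicates reach the limit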;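 also: 0% = cytokine-treated negative control wells and 100% = positive control rescue; higher means more ATP so stronger rescue from cytokine killing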
Bfl-1 A1 inh – caspase 3/7 activation in MEF A1-2A-BIM cells, primary screen, A1 inhibitor project, cell-based, luminescence, HTS; Caspase-Glo 3/7 luminescence, 3 h; percent of clofoctol response, vehicle zero; caspase activation, % (test concentration not listed); actives 0.066% (n = 330,000);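 active = over half of replicate activation scores above 10%, or exactly half above 10 with the replicate mean above 10; inconclusive = replicate mean below 10 yet half the replicates above 10; inactive = over half of replicates below 10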
KLF5 inhibitor – KLF5 expression inhibitors, primary screen, DLD-1 cells, luminescence; DLD-1 KLF5 promoter-luciferase reporter; inhibition, % at 5 µM; actives 0.23% (n = 290,000);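 active = inhibition above a per-plate limit of that plate's mean compound inhibition plus 3 SD, cut at about 60% in these data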;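 also: 0% = DMSO wells and 100% = LY294002 at 200 µM; higher means less KLF5 promoter-driven luciferase light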
HIF activator – HIF pathway transcriptional activators, primary screen, cell-based, U2OS HRE-luciferase, luminescence; actives 0.32% (n = 300,000); U2OS HRE-luciferase reporter; normalized: DMSO 0%, desferrioxamine 100%; AID 1910, 2009; activation, % at 7.5 µM (by protocol);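 active = mean activation of at least 10% of the iron chelator positive control signal, with at least half of replicates also reaching 10%; inconclusive = mean and replicate majority disagree about reaching 10%; inactive = mean and most replicates under 10%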
KLF5 confirm – KLF5 expression inhibitors, confirmation, DLD-1 cells, luminescence; actives 79% (n = 610); DLD-1 KLF5 promoter firefly luciferase reporter; shares compounds with KLF5 inhibitor; inhibition, % at 4 µM;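 active = inhibition above a set limit taken from the earlier primary screen, cut at about 63% in these data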;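 also: 0% = DMSO wells and 100% = LY294002 at 200 µM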
IEC-6 tox – cytotoxicity in rat IEC-6 cells, cytotoxicity control for KLF5 inhibitor project, cell-based, luminescence, triplicate | inhibition, % at 4 µM | IEC-6 rat intestinal cells, viability luminescence | shares compounds with KLF5 inhibitor | actives 56% (n = 610); in the data active = inhibition above about 23%;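 also: cells exposed to compounds for 48 hours before viability read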
Active calls of the source: *.

How did COc1ccc(Cl)cc1C(=O)Nc1nc2ccccc2[nH]1 do in these assays?
T cruzi repl: 22; Beta apoptosis: 11; Bfl-1 A1 inh: -9; KLF5 inhibitor: 80*; HIF activator: -4; KLF5 confirm: 70*; IEC-6 tox: 14

How did CC(C)CCNC(=O)c1nn(Cc2ccccc2)c(=O)c2ccccc12 do in these assays?
T cruzi repl: 8; Beta apoptosis: -1; Bfl-1 A1 inh: 0; KLF5 inhibitor: -19; HIF activator: -1

Results for COCCCN(C(=O)CCOc1ccccc1C)c1c(N)n(Cc2ccccc2)c(=O)[nH]c1=O ?
T cruzi repl: -4; Beta apoptosis: 0; Bfl-1 A1 inh: 2; HIF activator: -3

How did COCCOC(=O)c1[nH]c2c(c1C)C(=O)CC(c1cccs1)C2 (stereo unspecified) do in these assays?
T cruzi repl: 8; KLF5 inhibitor: 71*; HIF activator: 0; KLF5 confirm: 73*; IEC-6 tox: 59*

How did CC(NC(=O)CN(C)Cc1nc2ccccc2c(=O)[nH]1)c1ccccc1 (stereo unspecified) do in these assays?
T cruzi repl: -6; Beta apoptosis: -2; Bfl-1 A1 inh: 0; KLF5 inhibitor: -2; HIF activator: 0

Results for O=C(C[n+]1ccccc1)c1ccc(-c2ccccc2)cc1 ?
T cruzi repl: 6; Beta apoptosis: 0; Bfl-1 A1 inh: 0; KLF5 inhibitor: -16; HIF activator: 2

How did COc1ccc(OC)c2nc(-c3ccc4c(c3)OCO4)ccc12 do in these assays?
T cruzi repl: 0; Beta apoptosis: 5; Bfl-1 A1 inh: 0; KLF5 inhibitor: -191; HIF activator: 5

How did COc1cc2c(c(OC)c1OC)-c1ccc(NC(=O)c3ccccc3)c(=O)cc1[C@@H](NC(C)=O)CC2 do in these assays?
T cruzi repl: 17; Beta apoptosis: 18; Bfl-1 A1 inh: 0; KLF5 inhibitor: 77*; HIF activator: 0; KLF5 confirm: 64*; IEC-6 tox: 49*

What do the screens show for `Cc1ccc(S(=O)(=O)NC2c3cccc4cccc(c34)C2Sc2ncccn2)cc1` (stereo unspecified)?
T cruzi repl: 38; Bfl-1 A1 inh: 0; KLF5 inhibitor: 2; HIF activator: 0

Results for Cc1ccc2c(c1)-n1c(nc3cc(F)ccc3c1=O)C(Cc1ccc(O)cc1)NC2=O (stereo unspecified) ?
Beta apoptosis: 0; Bfl-1 A1 inh: 0

What do the screens show for `Cc1cc(C(=O)Nc2ccc(Cl)cc2)c(C)n1-c1ccccc1`?
T cruzi repl: 12; Bfl-1 A1 inh: -8; KLF5 inhibitor: 74*; HIF activator: -4; KLF5 confirm: 87*; IEC-6 tox: -12

Results for CC(C)N1CCc2c(sc(NC(=O)c3ccc([N+](=O)[O-])o3)c2C(N)=O)C1 ?
T cruzi repl: 20; Beta apoptosis: 71; Bfl-1 A1 inh: 1; KLF5 inhibitor: 72*; HIF activator: -2; KLF5 confirm: 55; IEC-6 tox: 90*

Results for Cc1nn(-c2ccccc2)c(C)c1/C=N/NC(=O)c1cc(-c2ccccc2)n[nH]1 ?
T cruzi repl: -7; Beta apoptosis: 33; Bfl-1 A1 inh: 0; KLF5 inhibitor: 63*; HIF activator: 1; KLF5 confirm: 84*; IEC-6 tox: 65*

How did CCCOc1ccccc1C1CC(=O)Nc2cc3c(cc21)OCCO3 (stereo unspecified) do in these assays?
T cruzi repl: -5; Beta apoptosis: 26; Bfl-1 A1 inh: 0; KLF5 inhibitor: 66*; HIF activator: 0; KLF5 confirm: 83*; IEC-6 tox: 64*

How did Cc1onc(-c2ccccc2)c1C(=O)N(C)CC(=O)Nc1ccc(F)c(F)c1F do in these assays?
Beta apoptosis: -2; Bfl-1 A1 inh: 1

What do the screens show for `CC(=O)c1ccc(NC(=O)CSc2nnc(C3CC3)n2C2CC2)cc1`?
Beta apoptosis: 4; Bfl-1 A1 inh: 0

How did O=C(NCCc1ccccc1)c1ccc2c(c1)OCCCO2 do in these assays?
T cruzi repl: -4; Beta apoptosis: 3; Bfl-1 A1 inh: -8; KLF5 inhibitor: 100*; HIF activator: -6; KLF5 confirm: 109*; IEC-6 tox: 15

How did CC(C)Oc1ccc(C(=O)Nc2nc3ccccc3[nH]2)cc1 do in these assays?
T cruzi repl: 33; Beta apoptosis: 46; Bfl-1 A1 inh: -8; KLF5 inhibitor: 87*; HIF activator: -3; KLF5 confirm: 78*; IEC-6 tox: 6

Results for COc1ccccc1N1CCN(C(=O)C2=CC=CN3CCS(=O)(=O)N=C23)CC1 ?
Beta apoptosis: -2; Bfl-1 A1 inh: 0

How did Cn1c2ccccc2c2cc(C(=O)N3CCOCC3)sc21 do in these assays?
T cruzi repl: 8; Beta apoptosis: -8; Bfl-1 A1 inh: 0; KLF5 inhibitor: 66*; HIF activator: 0; KLF5 confirm: 44; IEC-6 tox: 17

Results for O=C(NCCc1ccccc1)c1ccc2c(c1)OCCO2 ?
T cruzi repl: -6; Beta apoptosis: 3; Bfl-1 A1 inh: -6; KLF5 inhibitor: 97*; HIF activator: -7; KLF5 confirm: 95*; IEC-6 tox: -4

What do the screens show for `COc1ccccc1C(=O)Nc1ccc(S(=O)(=O)N2CCCC2)cc1`?
T cruzi repl: 2; Beta apoptosis: 7; Bfl-1 A1 inh: -1; KLF5 inhibitor: -36; HIF activator: 0

Results for COc1ccccc1OCCC(=O)NNC(=O)c1ccccc1F ?
Beta apoptosis: -2; Bfl-1 A1 inh: -2

Results for COC(=O)C1CC23C=CCN4CCC5(c6ccccc6NC15C2C)C43 (stereo unspecified) ?
T cruzi repl: 21; Beta apoptosis: 7; Bfl-1 A1 inh: 1; KLF5 inhibitor: 62*; HIF activator: 0; KLF5 confirm: 79*; IEC-6 tox: 59*
